Experimental data as given in ChEMBL document CHEMBL3102763, “Synthesis, radiosynthesis and first in vitro evaluation of novel PET-tracers for the dopamine transporter: [(11)C]IPCIT and [(18)F]FE@IPCIT” (Bioorg Med Chem, 2013).

Legend:
Homo sapiens [1] = species on record: Homo sapiens; experiment: Selectivity ratio of Ki for human NET to Ki for human DAT
Method in brief: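 Ratio of Ki values from competition binding on human NET membranes ([3H]nisoxetine) and human DAT membranes ([3H]WIN 35,428). Both were measured in 100 mM NaCl, 50 mM Tris-HCl pH 7.4 with 2 h incubation and scintillation counting.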

Homo sapiens [2] = species on record: Homo sapiens; experiment: Selectivity ratio of Ki for human SERT to Ki for human DAT
Method in brief: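 Ratio of Ki values from competition binding on human SERT membranes ([3H]imipramine) and human DAT membranes ([3H]WIN 35,428). Both were measured in 100 mM NaCl, 50 mM Tris-HCl pH 7.4 with 2 h incubation and scintillation counting.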

[3] = target: T1, Sodium-dependent noradrenaline transporter (Homo sapiens, UniProt P23975); experiment: Displacement of [3H][…] from human NET after 2 hrs by liquid scintillation counting analysis
[4] = target: T2, Sodium-dependent serotonin transporter (Homo sapiens, UniProt P31645); experiment: Displacement of [3H][…] from human SERT after 2 hrs by liquid scintillation counting analysis
[5] = Lipophilicity, log D of the compound; type: physicochemical; details: octanol/water
Method in brief: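 HPLC method on a short polymeric ODP-50 column, with toluene and triphenylene co-injected as standards of known logD and k'. A linear gradient runs from 10% MeOH/90% 25 mM phosphate buffer to 100% methanol over 9.4 min at 1.5 mL/min.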

[6] = target: T3, Sodium-dependent dopamine transporter (Homo sapiens, UniProt Q01959); experiment: Displacement of [3H]WIN35428 from human DAT after 2 hrs by liquid scintillation counting analysis
Method in brief: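 Competition binding on human DAT membranes (12.7 µg protein/unit) in 100 mM NaCl, 50 mM Tris-HCl pH 7.4, with [3H]WIN 35,428 added as a 3 nM solution. Nonspecific binding defined with 10 µM GBR 12909. After 2 h incubation, bound label is pelleted at about 40,000g, washed twice with ice-cold buffer and counted by β-scintillation. IC50 and Ki come from competition plots, three assays each in triplicate.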

[7] = target: T2, Sodium-dependent serotonin transporter; experiment: Binding affinity to SERT (unknown origin)
Method in brief: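 Human SERT membranes (9 µg protein/unit) in 100 mM NaCl, 50 mM Tris-HCl pH 7.4, with [3H]imipramine as radioligand. Run as the DAT competition assay: 2 h incubation, centrifugation at about 40,000g and β-scintillation counting. IC50 and Ki are derived from competition plots.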

[8] = target: T1, Sodium-dependent noradrenaline transporter; experiment: Binding affinity to NET (unknown origin)
Method in brief: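 Human NET membranes (3 µg protein/unit) in 100 mM NaCl, 50 mM Tris-HCl pH 7.4, with [3H]nisoxetine as radioligand. Run as the DAT competition assay: 2 h incubation, centrifugation at about 40,000g and β-scintillation counting. IC50 and Ki are derived from competition plots.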

[9] = Metabolic stability in human plasma assessed as compound remaining after 1 hr by radio-HPLC analysis; type: ADME, cell-free; details: read-out: Stability
Method in brief: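 Radiotracer (10 µL) incubated in 500 µL pooled Li-heparin human plasma at 37 °C for up to 60 min, with ethanol kept at or below 2% final. Aliquots are quenched with one volume of ice-cold MeOH/ACN (10/1) and centrifuged (23,000g, 4 min, 5 °C). Supernatants are analysed by radio-HPLC for percent […].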

[10] = Drug metabolism in human liver microsomes after 1 hr by radio-HPLC analysis relative to control; type: ADME; details: read-out: Drug metabolism
Method in brief: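 Pooled human liver microsomes are preincubated 5 min at 37 °C in pH 7.4 phosphate buffer with an NADPH-generating system. Formulated radiotracer (6 µL) is then added in 300 µL final volume, with ethanol at or below 2%. Incubations are quenched with one volume MeOH/ACN (10/1), vortexed and centrifuged. Supernatants are analysed by radio-HPLC for percent intact tracer.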

CES1b/CES1c/CES2 = experiment: Metabolic stability assessed as human CES1b/CES1c/CES2-mediated hydrolysis measuring compound remaining after 60 mins by radio-HPLC analysis; type: ADME; details: human carboxylesterases CES1b, CES1c and CES2, read-out: Stability
Method in brief: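 A 1/1/1 mixture (20 µL) of human CES1b, CES1c and CES2 (each 5 mg/mL) is diluted with 270 µL phosphate buffer pH 7.4. Radiotracer (6 µL) is incubated in it, quenched with MeOH/ACN (10/1) and centrifuged. Supernatants are analysed by radio-HPLC for percent intact tracer.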

[11] = target: T3, Sodium-dependent dopamine transporter; experiment: Binding affinity to DAT (unknown origin)
Method in brief: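 Competition binding on human DAT-expressing membranes (12.7 µg protein/unit) in 50 mM Tris-HCl, 100 mM NaCl, pH 7.4. The radioligand was ³H-WIN 35,428, added from a 3 nM solution. Non-specific binding was defined with 10 µM GBR 12909. After 2 h incubation, membranes were pelleted at about 40,000g and washed with ice-cold buffer, then counted by β-scintillation. IC50/Ki came from competition plots: three assays, each in triplicate.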

T1 sequence (P23975 whole entry): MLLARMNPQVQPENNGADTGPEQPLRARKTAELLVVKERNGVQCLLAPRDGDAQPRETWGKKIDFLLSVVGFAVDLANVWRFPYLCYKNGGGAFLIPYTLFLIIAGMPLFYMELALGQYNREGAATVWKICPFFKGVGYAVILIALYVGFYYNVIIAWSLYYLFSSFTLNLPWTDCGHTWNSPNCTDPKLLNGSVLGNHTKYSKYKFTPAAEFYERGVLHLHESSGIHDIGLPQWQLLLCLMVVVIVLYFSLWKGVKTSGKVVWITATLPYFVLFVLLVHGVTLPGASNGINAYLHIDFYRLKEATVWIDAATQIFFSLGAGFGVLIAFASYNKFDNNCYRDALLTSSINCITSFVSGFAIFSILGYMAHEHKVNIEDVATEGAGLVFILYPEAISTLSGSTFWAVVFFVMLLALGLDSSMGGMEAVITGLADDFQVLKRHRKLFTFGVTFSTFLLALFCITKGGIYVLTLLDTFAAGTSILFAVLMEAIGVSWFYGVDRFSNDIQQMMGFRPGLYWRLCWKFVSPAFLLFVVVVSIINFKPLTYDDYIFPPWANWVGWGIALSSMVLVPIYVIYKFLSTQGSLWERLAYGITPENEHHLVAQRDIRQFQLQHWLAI
T3 sequence (Q01959 whole entry): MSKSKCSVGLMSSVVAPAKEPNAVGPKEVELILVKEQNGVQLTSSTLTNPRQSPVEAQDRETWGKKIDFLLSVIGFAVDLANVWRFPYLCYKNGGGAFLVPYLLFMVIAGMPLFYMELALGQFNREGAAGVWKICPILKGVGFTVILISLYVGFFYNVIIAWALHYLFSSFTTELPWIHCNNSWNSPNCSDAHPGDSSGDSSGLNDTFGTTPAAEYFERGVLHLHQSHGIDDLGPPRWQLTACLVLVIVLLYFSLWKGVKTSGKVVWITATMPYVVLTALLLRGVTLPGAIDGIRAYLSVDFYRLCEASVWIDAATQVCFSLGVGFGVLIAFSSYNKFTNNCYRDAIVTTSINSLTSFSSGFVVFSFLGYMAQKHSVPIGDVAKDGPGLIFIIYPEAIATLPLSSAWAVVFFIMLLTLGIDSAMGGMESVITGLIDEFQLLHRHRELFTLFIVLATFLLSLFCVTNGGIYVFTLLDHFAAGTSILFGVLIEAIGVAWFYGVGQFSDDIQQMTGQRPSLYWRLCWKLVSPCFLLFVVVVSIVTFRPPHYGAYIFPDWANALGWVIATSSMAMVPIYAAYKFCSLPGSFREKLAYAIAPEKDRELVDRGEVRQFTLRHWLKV
T2 sequence (P31645 whole entry): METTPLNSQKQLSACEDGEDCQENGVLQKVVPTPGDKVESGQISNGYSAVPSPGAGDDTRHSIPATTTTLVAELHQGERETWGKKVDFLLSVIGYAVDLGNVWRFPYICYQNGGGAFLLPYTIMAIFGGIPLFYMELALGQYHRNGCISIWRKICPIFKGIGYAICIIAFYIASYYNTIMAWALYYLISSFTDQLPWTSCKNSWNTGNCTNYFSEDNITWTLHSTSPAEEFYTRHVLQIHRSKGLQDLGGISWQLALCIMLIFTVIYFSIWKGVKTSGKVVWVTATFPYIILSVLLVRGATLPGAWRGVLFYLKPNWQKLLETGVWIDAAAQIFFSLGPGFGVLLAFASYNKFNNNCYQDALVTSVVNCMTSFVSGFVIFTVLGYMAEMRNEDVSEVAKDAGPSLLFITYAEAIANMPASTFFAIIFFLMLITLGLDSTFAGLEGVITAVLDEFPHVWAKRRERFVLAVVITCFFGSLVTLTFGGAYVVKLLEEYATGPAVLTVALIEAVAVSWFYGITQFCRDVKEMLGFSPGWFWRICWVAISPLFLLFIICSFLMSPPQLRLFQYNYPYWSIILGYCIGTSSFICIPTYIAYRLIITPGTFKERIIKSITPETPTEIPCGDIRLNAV

Structure (SMILES)	Ratio Ki (Homo sapiens [1])	Ratio Ki (Homo sapiens [2])	Ki [3]	Ki [4]	logD [5]	Ki [6]	Ki [7]	Ki [8]	remaining at 1 h [9]	metabolised at 1 h [10]	remaining at 1 h (CES1b/CES1c/CES2)	Ki [11]
O=C(OCCF)[C@H]1[C@@H](c2ccc(I)cc2)C[C@@H]2CC[C@H]1N2C/C=C/I	115	1.8	153 nM	2.4 nM	5.39	1.33 nM						
COC(=O)[C@H]1[C@@H](c2ccc(C)cc2)C[C@@H]2CC[C@H]1N2C/C=C/I							500 nM	> 1000 nM				
COC(=O)[C@H]1[C@@H](c2ccc(I)cc2)C[C@@H]2CC[C@H]1N2C/C=C/I	11		20 nM	1.5 nM	5.29	1.72 nM			100%	46.4%	92%	
O=C(OCC[18F])[C@H]1[C@@H](c2ccc(I)cc2)C[C@@H]2CC[C@H]1N2C/C=C/I									100%	71.6%	92%	
O=C(O)[C@H]1[C@@H](c2ccc(I)cc2)C[C@@H]2CC[C@H]1N2C/C=C/I			785 nM	71.4 nM	0.8	37 nM						
COC(=O)[C@H]1[C@@H](c2ccc(I)cc2)C[C@@H]2CC[C@H]1N2C							29.2 nM	32.8 nM				6.34 nM
